How the values were obtained:
[1] = biological target: T1, ALK tyrosine kinase receptor (Homo sapiens, UniProt Q9UM73); test: Inhibition of ALK using FL-Peptide 13, 5-FAM-KKSRGDYMTMQIG-CONH2 substrate after 60 mins by mobility shift assay
Target sequence in this assay (Q9UM73 whole entry): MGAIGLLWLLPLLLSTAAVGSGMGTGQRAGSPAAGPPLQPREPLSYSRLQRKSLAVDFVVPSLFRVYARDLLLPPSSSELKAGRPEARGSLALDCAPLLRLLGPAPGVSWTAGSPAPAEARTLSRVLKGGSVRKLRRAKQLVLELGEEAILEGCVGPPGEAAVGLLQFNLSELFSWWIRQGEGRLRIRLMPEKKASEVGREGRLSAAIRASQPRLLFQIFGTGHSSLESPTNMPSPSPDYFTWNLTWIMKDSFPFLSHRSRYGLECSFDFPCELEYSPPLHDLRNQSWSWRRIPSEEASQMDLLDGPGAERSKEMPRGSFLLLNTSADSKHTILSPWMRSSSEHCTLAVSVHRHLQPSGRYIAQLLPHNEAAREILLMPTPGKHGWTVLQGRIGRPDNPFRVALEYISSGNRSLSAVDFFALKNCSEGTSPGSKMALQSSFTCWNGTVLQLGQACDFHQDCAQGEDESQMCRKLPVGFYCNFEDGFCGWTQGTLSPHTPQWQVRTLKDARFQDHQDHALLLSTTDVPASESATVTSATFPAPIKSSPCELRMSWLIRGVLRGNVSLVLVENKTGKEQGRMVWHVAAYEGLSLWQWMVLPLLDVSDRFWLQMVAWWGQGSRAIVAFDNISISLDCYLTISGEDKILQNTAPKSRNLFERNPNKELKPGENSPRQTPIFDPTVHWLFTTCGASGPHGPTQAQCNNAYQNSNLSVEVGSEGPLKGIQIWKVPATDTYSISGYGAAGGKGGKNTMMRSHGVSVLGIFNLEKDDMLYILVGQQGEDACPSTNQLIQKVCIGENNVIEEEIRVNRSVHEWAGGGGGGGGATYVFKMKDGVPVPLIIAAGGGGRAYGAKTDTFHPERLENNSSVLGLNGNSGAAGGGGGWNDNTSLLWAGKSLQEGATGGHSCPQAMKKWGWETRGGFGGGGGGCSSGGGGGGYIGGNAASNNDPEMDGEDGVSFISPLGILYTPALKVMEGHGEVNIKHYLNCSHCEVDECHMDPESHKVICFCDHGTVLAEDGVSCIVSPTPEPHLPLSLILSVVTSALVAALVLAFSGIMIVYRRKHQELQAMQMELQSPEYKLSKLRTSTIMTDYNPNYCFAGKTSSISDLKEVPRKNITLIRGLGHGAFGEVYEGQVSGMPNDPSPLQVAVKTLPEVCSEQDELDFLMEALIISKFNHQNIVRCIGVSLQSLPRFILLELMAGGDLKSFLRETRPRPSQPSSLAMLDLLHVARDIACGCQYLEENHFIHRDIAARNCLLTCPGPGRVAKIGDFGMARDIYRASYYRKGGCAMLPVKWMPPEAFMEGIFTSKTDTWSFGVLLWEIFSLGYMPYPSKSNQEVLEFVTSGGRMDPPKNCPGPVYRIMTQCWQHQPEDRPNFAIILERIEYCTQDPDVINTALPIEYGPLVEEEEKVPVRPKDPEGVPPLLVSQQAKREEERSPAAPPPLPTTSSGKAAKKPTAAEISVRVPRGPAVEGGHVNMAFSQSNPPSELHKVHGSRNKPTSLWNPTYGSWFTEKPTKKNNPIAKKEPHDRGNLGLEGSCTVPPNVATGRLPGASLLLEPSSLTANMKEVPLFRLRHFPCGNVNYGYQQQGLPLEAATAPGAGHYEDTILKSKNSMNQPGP

[2] = biological target: T1, ALK tyrosine kinase receptor; test: Inhibition of ALK using FL-Peptide 13, 5-FAM-KKSRGDYMTMQIG-CONH2 substrate at 10 uM after 60 mins by mobility shift assay
How it was run: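 Recombinant ALK at 42 ng/mL, with 1.5 µM fluorescent peptide substrate and ATP. Buffer: 50 mM Hepes pH 7.4, 10 mM MgCl2, 1 mM DTT, 1% protease and 1% phosphatase inhibitor cocktails, 0.01% Brij-35. Compound was added in 5% DMSO. Incubated 60 min at room temperature, then read by mobility shift.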
Target sequence in this assay (Q9UM73 19-1620 limits assumed): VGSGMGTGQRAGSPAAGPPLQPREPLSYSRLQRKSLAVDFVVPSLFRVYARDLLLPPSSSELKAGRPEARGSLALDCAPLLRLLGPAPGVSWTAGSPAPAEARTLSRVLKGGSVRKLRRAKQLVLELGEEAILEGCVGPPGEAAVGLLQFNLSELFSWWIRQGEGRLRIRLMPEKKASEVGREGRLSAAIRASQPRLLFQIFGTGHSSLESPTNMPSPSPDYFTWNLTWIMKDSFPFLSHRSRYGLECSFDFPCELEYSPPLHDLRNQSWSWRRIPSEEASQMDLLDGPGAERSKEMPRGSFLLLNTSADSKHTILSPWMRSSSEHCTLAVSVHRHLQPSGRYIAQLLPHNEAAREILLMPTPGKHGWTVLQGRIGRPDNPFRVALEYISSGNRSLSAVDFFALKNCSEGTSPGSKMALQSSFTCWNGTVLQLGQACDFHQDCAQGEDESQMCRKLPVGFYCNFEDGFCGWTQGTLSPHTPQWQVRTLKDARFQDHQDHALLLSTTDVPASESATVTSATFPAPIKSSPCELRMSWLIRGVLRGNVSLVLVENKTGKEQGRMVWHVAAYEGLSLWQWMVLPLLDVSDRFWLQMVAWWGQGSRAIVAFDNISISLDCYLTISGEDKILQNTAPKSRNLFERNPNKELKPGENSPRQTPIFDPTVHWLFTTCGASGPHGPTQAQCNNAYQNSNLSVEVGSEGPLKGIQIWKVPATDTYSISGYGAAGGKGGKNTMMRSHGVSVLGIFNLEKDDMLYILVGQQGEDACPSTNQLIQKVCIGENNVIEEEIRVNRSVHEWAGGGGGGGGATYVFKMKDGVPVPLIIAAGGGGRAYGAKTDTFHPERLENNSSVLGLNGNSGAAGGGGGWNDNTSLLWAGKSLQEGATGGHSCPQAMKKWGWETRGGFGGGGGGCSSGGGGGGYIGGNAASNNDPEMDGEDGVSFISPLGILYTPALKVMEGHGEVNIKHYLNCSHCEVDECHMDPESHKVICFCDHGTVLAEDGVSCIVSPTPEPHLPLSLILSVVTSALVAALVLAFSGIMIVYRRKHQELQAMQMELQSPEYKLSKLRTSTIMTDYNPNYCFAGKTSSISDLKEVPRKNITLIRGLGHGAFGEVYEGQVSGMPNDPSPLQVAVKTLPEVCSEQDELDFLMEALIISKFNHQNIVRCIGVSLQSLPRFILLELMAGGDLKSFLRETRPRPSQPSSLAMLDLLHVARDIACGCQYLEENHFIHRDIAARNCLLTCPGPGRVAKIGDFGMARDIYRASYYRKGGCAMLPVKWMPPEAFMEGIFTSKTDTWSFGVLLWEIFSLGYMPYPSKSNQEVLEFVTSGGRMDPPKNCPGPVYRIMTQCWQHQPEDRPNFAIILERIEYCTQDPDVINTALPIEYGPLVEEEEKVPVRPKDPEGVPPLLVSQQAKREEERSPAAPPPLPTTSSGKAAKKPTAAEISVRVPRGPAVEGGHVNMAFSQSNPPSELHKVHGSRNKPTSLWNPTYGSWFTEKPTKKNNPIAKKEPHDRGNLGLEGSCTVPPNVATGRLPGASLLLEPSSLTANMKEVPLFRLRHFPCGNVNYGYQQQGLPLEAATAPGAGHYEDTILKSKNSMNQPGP

[3] = biological target: T1, ALK tyrosine kinase receptor; test: Inhibition of ALK at 4 uM by mobility shift assay
How it was run: (§1)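 Tyrosine kinase panel run by a contract lab. Each enzyme was incubated with 1 mM ATP and 1 µM of its appropriate peptide substrate, and the product was then read by mobility shift.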
Target sequence in this assay (Q9UM73 19-1620 limits assumed): as above

[4] = biological target: T1, ALK tyrosine kinase receptor; test: Inhibition of EML4-ALK at 4 uM by mobility shift assay; how it was run: as §1
Target sequence in this assay (Q9UM73 19-1620 limits assumed): as above

[5] = Inhibition of NPM1/ALK at 4 uM by mobility shift assay; how it was run: as §1
[6] = biological target: Tyrosine-protein kinase ABL1 (Homo sapiens) (UniProt P00519); test: Inhibition of ABL at 4 uM by mobility shift assay; how it was run: as §1
[7] = biological target: Tyrosine-protein kinase CSK (Homo sapiens) (UniProt P41240); test: Inhibition of CSK at 4 uM by mobility shift assay; how it was run: as §1
[8] = biological target: Epidermal growth factor receptor (Homo sapiens) (UniProt P00533); test: Inhibition of EGFR at 4 uM by mobility shift assay; how it was run: as §1
[9] = biological target: Ephrin type-A receptor 2 (Homo sapiens) (UniProt P29317); test: Inhibition of EPHA2 at 4 uM by mobility shift assay; how it was run: as §1
[10] = biological target: Fibroblast growth factor receptor 1 (Homo sapiens) (UniProt P11362); test: Inhibition of FGFR1 at 4 uM by mobility shift assay; how it was run: as §1
[11] = biological target: Receptor-type tyrosine-protein kinase FLT3 (Homo sapiens) (UniProt P36888); test: Inhibition of FLT3 at 4 uM by mobility shift assay; how it was run: as §1
[12] = biological target: Insulin-like growth factor 1 receptor (Homo sapiens) (UniProt P08069); test: Inhibition of IGF-1R at 4 uM by mobility shift assay; how it was run: as §1
[13] = biological target: Insulin receptor (Homo sapiens) (UniProt P06213); test: Inhibition of INSR at 4 uM by mobility shift assay; how it was run: as §1
[14] = biological target: Tyrosine-protein kinase ITK/TSK (Homo sapiens) (UniProt Q08881); test: Inhibition of ITK at 4 uM by mobility shift assay; how it was run: as §1
[15] = biological target: Tyrosine-protein kinase JAK3 (Homo sapiens) (UniProt P52333); test: Inhibition of JAK3 at 4 uM by mobility shift assay; how it was run: as §1
[16] = biological target: Vascular endothelial growth factor receptor 2 (Homo sapiens) (UniProt P35968); test: Inhibition of KDR at 4 uM by mobility shift assay; how it was run: as §1
[17] = biological target: Tyrosine-protein kinase Lck (Homo sapiens) (UniProt P06239); test: Inhibition of LCK at 4 uM by mobility shift assay; how it was run: as §1
[18] = biological target: Hepatocyte growth factor receptor (Homo sapiens) (UniProt P08581); test: Inhibition of MET at 4 uM by mobility shift assay; how it was run: as §1
[19] = biological target: Platelet-derived growth factor receptor alpha (Homo sapiens) (UniProt P16234); test: Inhibition of PDGFRa at 4 uM by mobility shift assay; how it was run: as §1
[20] = biological target: Proto-oncogene tyrosine-protein kinase Src (Homo sapiens) (UniProt P12931); test: Inhibition of SRC at 4 uM by mobility shift assay; how it was run: as §1
[21] = biological target: Tyrosine-protein kinase SYK (Homo sapiens) (UniProt P43405); test: Inhibition of SYK at 4 uM by mobility shift assay; how it was run: as §1
[22] = biological target: Angiopoietin-1 receptor (Homo sapiens) (UniProt Q02763); test: Inhibition of TIE2 at 4 uM by mobility shift assay; how it was run: as §1
[23] = biological target: High affinity nerve growth factor receptor (Homo sapiens) (UniProt P04629); test: Inhibition of TRKA at 4 uM by mobility shift assay; how it was run: as §1
[24] = biological target: Tyrosine-protein kinase receptor TYRO3 (Homo sapiens) (UniProt Q06418); test: Inhibition of TYRO3 at 4 uM by mobility shift assay; how it was run: as §1
[25] = biological target: Protein-tyrosine kinase 2-beta (Homo sapiens) (UniProt Q14289); test: Inhibition of PYK2 at 4 uM by mobility shift assay; how it was run: as §1
[26] = biological target: Ephrin type-B receptor 4 (Homo sapiens) (UniProt P54760); test: Inhibition of EPHB4 at 4 uM by mobility shift assay

Sequence of Protein-tyrosine kinase 2-beta (Homo sapiens) (Q14289 whole entry, looked up): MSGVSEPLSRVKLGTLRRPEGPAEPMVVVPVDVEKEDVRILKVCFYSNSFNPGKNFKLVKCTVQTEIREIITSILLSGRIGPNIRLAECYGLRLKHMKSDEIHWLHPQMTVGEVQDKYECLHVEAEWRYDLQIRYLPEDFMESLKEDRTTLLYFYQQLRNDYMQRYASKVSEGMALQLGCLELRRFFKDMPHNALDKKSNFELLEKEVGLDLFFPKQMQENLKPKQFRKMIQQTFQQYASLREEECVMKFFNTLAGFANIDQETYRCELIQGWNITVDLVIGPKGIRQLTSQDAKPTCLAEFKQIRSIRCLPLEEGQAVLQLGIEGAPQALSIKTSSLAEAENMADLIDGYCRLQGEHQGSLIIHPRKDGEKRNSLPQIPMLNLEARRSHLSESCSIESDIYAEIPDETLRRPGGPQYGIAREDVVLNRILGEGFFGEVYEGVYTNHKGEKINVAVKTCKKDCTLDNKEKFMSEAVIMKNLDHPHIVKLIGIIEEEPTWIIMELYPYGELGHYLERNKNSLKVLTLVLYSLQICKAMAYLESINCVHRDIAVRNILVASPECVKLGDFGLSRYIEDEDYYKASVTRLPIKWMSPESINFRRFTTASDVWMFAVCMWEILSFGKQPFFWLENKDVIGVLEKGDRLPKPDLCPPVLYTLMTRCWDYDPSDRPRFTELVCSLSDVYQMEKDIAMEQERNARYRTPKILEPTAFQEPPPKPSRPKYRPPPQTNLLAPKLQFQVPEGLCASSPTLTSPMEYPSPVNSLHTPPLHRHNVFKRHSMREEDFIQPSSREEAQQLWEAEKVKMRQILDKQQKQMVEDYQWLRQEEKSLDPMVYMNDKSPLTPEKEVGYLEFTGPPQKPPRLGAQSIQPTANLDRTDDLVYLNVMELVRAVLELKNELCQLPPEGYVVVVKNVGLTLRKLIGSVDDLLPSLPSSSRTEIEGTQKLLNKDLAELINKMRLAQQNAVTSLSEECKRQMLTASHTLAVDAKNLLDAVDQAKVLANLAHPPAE
Sequence of Fibroblast growth factor receptor 1 (Homo sapiens) (P11362 22-822 limits assumed): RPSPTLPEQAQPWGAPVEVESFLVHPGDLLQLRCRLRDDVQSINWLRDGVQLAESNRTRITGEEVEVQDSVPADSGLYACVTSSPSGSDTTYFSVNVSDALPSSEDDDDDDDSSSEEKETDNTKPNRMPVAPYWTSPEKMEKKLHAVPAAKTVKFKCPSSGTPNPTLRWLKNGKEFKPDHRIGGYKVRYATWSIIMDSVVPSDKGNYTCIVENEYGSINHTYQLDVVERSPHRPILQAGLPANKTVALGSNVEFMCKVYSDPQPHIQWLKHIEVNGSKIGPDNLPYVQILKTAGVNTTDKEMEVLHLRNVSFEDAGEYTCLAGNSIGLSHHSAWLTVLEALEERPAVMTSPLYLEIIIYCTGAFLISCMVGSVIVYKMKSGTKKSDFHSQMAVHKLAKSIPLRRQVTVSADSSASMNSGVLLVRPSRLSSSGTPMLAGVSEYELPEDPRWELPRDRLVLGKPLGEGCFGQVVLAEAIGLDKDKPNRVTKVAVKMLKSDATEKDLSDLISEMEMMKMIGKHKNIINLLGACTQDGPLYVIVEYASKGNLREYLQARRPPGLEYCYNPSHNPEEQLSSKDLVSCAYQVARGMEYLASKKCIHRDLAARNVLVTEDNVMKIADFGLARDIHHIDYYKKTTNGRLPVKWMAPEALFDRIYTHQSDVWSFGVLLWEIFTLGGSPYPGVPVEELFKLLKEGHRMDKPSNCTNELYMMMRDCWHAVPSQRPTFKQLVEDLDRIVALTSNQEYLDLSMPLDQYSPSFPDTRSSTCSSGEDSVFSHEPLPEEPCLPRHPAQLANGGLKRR

Cc1cc(-c2ccc(NCCN)cc2)c(/C=C2\C(=O)Nc3ccccc32)[nH]1
IC50 [1]: 149 nM

O=C(OCc1cc(=O)oc2cc(O)c(O)cc12)c1cc2ccccc2cc1O
inhibition [2]: > 50%

Oc1ccc(-n2cccc2)cc1C(O)O
inhibition [2]: > 50%

Oc1cc(C(O)O)c2cc(Oc3ccc4nc(O)cc(C(O)O)c4c3)ccc2n1
inhibition [2]: > 50%

Cc1cc(-c2cccc(NCCN)c2)c(/C=C2\C(=O)Nc3ccccc32)[nH]1
IC50 [1]: 89.1 nM

Oc1ccc(Nc2ncnc3ccc(Br)cc23)cc1
IC50 [1]: 2850 nM | inhibition [2]: > 50%

Oc1ccc(Nc2nc(-c3ccccc3O)nc3ccccc23)cc1
IC50 [1]: 4240 nM

COc1cc(N2CCCC2)ccc1/C=C1\C(=O)NC(=O)N(c2cccnc2)C1=O
inhibition [2]: > 50%

Cc1[nH]c(/C=C2\C(=O)Nc3ccccc32)c(C)c1-c1ccc(NCCN)cc1
IC50 [1]: 415 nM

Cc1cc(-c2ccc(N)cc2)c(/C=C2\C(=O)Nc3ccccc32)[nH]1
IC50 [1]: 368 nM

Oc1ccc(C2Oc3cc(O)cc(O)c3CC2O)cc1 (stereo not given)
inhibition [2]: > 50%

Cc1cc(-c2cccc(N)c2)c(/C=C2\C(=O)Nc3ccccc32)[nH]1
IC50 [1]: 61.8 nM | inhibition [3]: 97.6% | inhibition [4]: 98.7% | inhibition [5]: 93.8% | inhibition [6]: 5.1% | inhibition [7]: -6.5% | inhibition [8]: -2.3% | inhibition [9]: 4.9% | inhibition [10]: 62.7% | inhibition [11]: 98.1% | inhibition [12]: 91.2% | inhibition [13]: 97.2% | inhibition [14]: 34.2% | inhibition [15]: 9% | inhibition [16]: 81.7% | inhibition [17]: 69.8% | inhibition [18]: 12.7% | inhibition [19]: 56.6% | inhibition [20]: 39% | inhibition [21]: 58.5% | inhibition [22]: 14% | inhibition [23]: 99.4% | inhibition [24]: 100% | inhibition [25]: 86.5% | inhibition [26]: 5.1%

COc1c(OCCN2CCCCC2)cc(F)c2c(-c3ccc(O)c(Cl)c3)nc3[nH]nc(C)c3c12
IC50 [1]: ≤ 99 nM

CC(=O)COc1ccc2c(c1)O/C(=C\c1ccc([N+](=O)[O-])cc1)C2=O
inhibition [2]: > 50%

Oc1c2ccccc2c2c3c(cccc13)N=N2
inhibition [2]: > 50%

Cc1ccc(NC2=NC(=O)/C(=C3\C(=O)Nc4ccccc43)S2)cc1
IC50 [1]: 3750 nM

O=C1Nc2ccccc2/C1=C/c1c[nH]nc1-c1cccs1
inhibition [2]: > 50%

O=C1Nc2ccccc2/C1=C/c1c[nH]nc1-c1ccccc1
IC50 [1]: 1730 nM

COc1cc(-c2nc3cc(C)ccn3c2/N=C/c2cc(Cl)ccc2O)ccc1O
IC50 [1]: 2400 nM

NC(Cc1cc(O)c(O)cc1O)C(O)O (stereo not given)
inhibition [2]: > 50%

CC1CN(Cc2c(-c3cccs3)[nH]c3ncccc23)CC(C)O1 (stereo not given)
IC50 [1]: 9290 nM

Oc1ccccc1-c1nc(Nc2ccc(Cl)cc2)c2ccccc2n1
IC50 [1]: 6460 nM

Cc1[nH]c(/C=C2\C(=O)Nc3ccccc32)c(C)c1-c1cccc(NCCN)c1
IC50 [1]: 604 nM

COc1cc2c(-c3ccc(O)cc3)nc3[nH]nc(C)c3c2cc1OC
IC50 [1]: ≤ 99 nM

Cc1[nH]c(/C=C2\C(=O)Nc3ccc(F)cc32)c(C)c1C(=O)O
IC50 [1]: 910 nM

Cn1cc(/C=C2\C(=O)Nc3ccccc32)c2ccccc21
inhibition [2]: > 50%

Cc1cc(-c2cccc(N)c2)c(/C=C2\C(=O)Nc3ccc(N)cc32)[nH]1
IC50 [1]: 50.8 nM

Cc1cc(-c2ccc(N)cc2)c(/C=C2\C(=O)Nc3ccc(N)cc32)[nH]1
IC50 [1]: 68.3 nM

CN(C)S(=O)(=O)c1ccc2c(c1)/C(=C/c1cc3c([nH]1)CCCC3)C(=O)N2
IC50 [1]: 850 nM

O=[N+]([O-])c1ccc2ncnc(Nc3ccc(O)cc3)c2c1
IC50 [1]: 8660 nM

O=C1c2c(cc(O)c(O)c2O)CCCC1O (stereo not given)
inhibition [2]: > 50%

CCc1nc(C)c(/C=C2\C(=O)Nc3ccccc32)[nH]1
IC50 [1]: 1380 nM

COc1cc2ncnc(Nc3ccc(O)cc3)c2cc1OC [WHI-P131]
IC50 [1]: 2400 nM

CCc1nc(/C=C2\C(=O)Nc3ccccc32)c[nH]1
inhibition [2]: > 50%

CCOC(=O)c1ccc(Nc2nc(Nc3ccc(Cl)cc3)c3nccnc3n2)cc1
IC50 [1]: 3470 nM
